We go through 92 molecules from PubChem BioAssay AID624290 (Broad Institute, 2012).

Where “and” joins values, the source holds several entries; their conditions need not be identical. Equal entries are not always repeated. Calls of active or inactive are those of the source.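 The calls were made as follows: active = compounds dimming the MITF-driven luciferase signal, with fitted AC50 at most twice the top tested dose; inconclusive = flat curves with moderate signal drop, or poor-quality fits; inactive = the rest.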

The subject of this test is SK-MEL-5 TRPM1-promoter luciferase reporter, 24 h. The test is described as follows: TRPM1 promoter luciferase signal reduction, dose response, MITF inhibitor project, cell-based, SK-MEL-5, dry powder samples, set 2 (AID 624290). Put shortly: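 Assay system – TRPM1 promoter–luciferase reporter stably expressed in SK-MEL-5 melanoma cells · Timing – compound pinned one day after plating, 24 h exposure at 37 °C · Measured by – luciferase luminescence with SteadyGlo reagent, 5 min room-temperature incubation · Measure – luminescence change reflecting TRPM1 promoter activity, decrease as inhibition · Control set – parthenolide positive control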
The term AC50 denotes the concentration at which the activity in the assay is half-maximal. In the case of `O=C1C(NS(=O)(=O)c2cccs2)=C(N2CCOCC2)C(=O)c2ccccc21`, the AC50 is 10.2 µM.

`CC(=O)N(C)C1=C(N2CCCCC2)C(=O)c2ccccc2C1=O`: the AC50 is 0.576 µM.

On to `COc1ccc(C(=O)NC2=C(c3ccc(OC)cc3)C(=O)c3ccccc3C2=O)cc1`, for which the AC50 was 5.86 µM.

As to `C=CCNC1=C(NCCCN(CC)CC)C(=O)c2ccccc2C1=O`, the AC50 was 2.17 µM.

Regarding `O=C(NC1=C(c2ccc(OC(F)(F)F)cc2)C(=O)c2ccccc2C1=O)c1ccccc1F`, the AC50 was 12 µM.

Regarding `O=C1C(Nc2ccccc2)=C(N2CCOCC2)C(=O)c2ccccc21`, the AC50 is 7.25 µM and 6.91 µM.

With `COc1ccc(C2=C(NC(C)=O)C(=O)c3ccccc3C2=O)cc1`, the AC50 is 4.13 µM.

Regarding `C=CCNC1=C(NCC=C)C(=O)c2ccccc2C1=O`, the AC50 was > 70 µM (inactive).

As to `C=CCNC1=C(NCCN(CC)CC)C(=O)c2ccccc2C1=O`, the concentration at half-maximal activity (AC50) is 1.88 µM.

On to `C=CCNC1=C(N2CCN(C)CC2)C(=O)c2ccccc2C1=O`, for which the AC50 was 4.58 µM.

With `O=C(NC1=C(c2ccc(OC(F)(F)F)cc2)C(=O)c2ccccc2C1=O)c1ccco1`, the AC50 was 14.8 µM.

In the case of `CC(=O)NC1=C(c2ccccc2)C(=O)c2ccccc2C1=O`, the AC50 is 4.94 µM.

Turning to `COc1cccc(C2=C(NC(=O)c3ccccc3)C(=O)c3ccccc3C2=O)c1`, the AC50 was 13.4 µM.

Consider `O=C(NC1=C(N2CCN(c3ccccc3)CC2)C(=O)c2ccccc2C1=O)c1ccccc1`, for which the AC50 is 17.1 µM.

For the molecule `O=C(NC1=C(N2CCOCC2)C(=O)c2ccccc2C1=O)c1ccc(Br)cc1`, the concentration at half-maximal activity (AC50) is 4.96 µM.

Turning to `COc1ccc(C2=C(NC(=O)c3cccc(OC)c3)C(=O)c3ccccc3C2=O)cc1`, the AC50 is 7.97 µM.

With `O=C1C(NCCCN2CCOCC2)=C(Nc2ccccc2)C(=O)c2ccccc21`, the AC50 was 7.78 µM.

On to `Cc1nc2ccccc2n1/N=C/c1ccc([N+](=O)[O-])s1`, for which the half-maximal activity concentration (AC50) is 1.98 µM.

In the case of `NC1=C(NC(=O)c2ccccc2)C(=O)c2ccccc2C1=O`, the AC50 was 3.65 µM.

On to `COc1ccc(C2=C(NC(=O)c3ccccc3Cl)C(=O)c3ccccc3C2=O)cc1`, for which the AC50 is 4.92 µM.

Turning to `C=CCNC1=C(N2CCN(CC)CC2)C(=O)c2ccccc2C1=O`, the AC50 was 4.69 µM.

In the case of `C=CCNC1=C(NCCCN2CCOCC2)C(=O)c2ccccc2C1=O`, the AC50 was 10.5 µM.

As to `CCN1CCN(C2=C(NC(=O)c3ccccc3)C(=O)c3ccccc3C2=O)CC1`, the AC50 is 0.714 µM.

In the case of `O=C1C(NS(=O)(=O)c2ccc(Br)cc2)=C(N2CCN(c3ccccc3)CC2)C(=O)c2ccccc21`, the AC50 is 21.3 µM.

As for `O=C1C(Nc2ccccc2)=C(N2CCCCC2)C(=O)c2ccccc21`, the AC50 is 9.81 µM.

With `C=CCNC1=C(NC(=O)c2ccccc2)C(=O)c2ccccc2C1=O`, the AC50 is 17.5 µM.

Take `COc1ccc(C2=C(NC(=O)c3ccc4ccccc4c3)C(=O)c3ccccc3C2=O)cc1`: the AC50 is > 70 µM (inactive).

With `O=C(NC1=C(c2ccc(Oc3ccccc3)cc2)C(=O)c2ccccc2C1=O)c1ccccc1`, the AC50 is > 70 µM (inactive).

As for `C=CCNC1=C(N2CCSCC2)C(=O)c2ccccc2C1=O`, the half-maximal activity concentration (AC50) was 5.12 µM.

For the molecule `C[C@@H](NC1=C(Nc2ccccc2)C(=O)c2ccccc2C1=O)c1ccccc1`, the AC50 was 6.71 µM.

Turning to `COc1ccc(C2=C(NC(=O)c3ccccc3OC)C(=O)c3ccccc3C2=O)cc1`, the AC50 is 25.4 µM.

With `O=C1C(NS(=O)(=O)c2cccs2)=C(N2CCCCC2)C(=O)c2ccccc21`, the AC50 is 21.3 µM.

As to `CN1CCN(C2=C(NC(=O)c3ccc(Br)cc3)C(=O)c3ccccc3C2=O)CC1`, the AC50 was 0.685 µM.

Take `CC(=O)NC1=C(c2cccc(Cl)c2)C(=O)c2ccccc2C1=O`: the AC50 was 2.31 µM.

On to `O=C(NC1=C(c2ccccc2)C(=O)c2ccccc2C1=O)c1ccccc1`, for which the half-maximal activity concentration (AC50) is 3.73 µM.

As for `COc1ccc(C(=O)NC2=C(c3ccccc3)C(=O)c3ccccc3C2=O)cc1`, the AC50 was 4.99 µM.

For `CC(=O)N(C)C1=C(N2CCOCC2)C(=O)c2ccccc2C1=O`, the AC50 was 2.04 µM.

Turning to `O=C(NC1=C(Cl)C(=O)c2ccccc2C1=O)c1ccccc1`, the AC50 is 0.806 µM.

In the case of `C=CCNC1=C(N(C)C(C)=O)C(=O)c2ccccc2C1=O`, the AC50 is 0.0779 µM.

`Cc1ccc(C(=O)NC2=C(c3ccc(OC(F)(F)F)cc3)C(=O)c3ccccc3C2=O)o1`: the AC50 is 12.4 µM.

With `CN1CCN(C2=C(NC(=O)c3ccccc3)C(=O)c3ccccc3C2=O)CC1`, the AC50 is 0.524 µM.

As to `C=CCNC1=C(Cl)C(=O)c2ccccc2C1=O`, the AC50 was 2.22 µM and 1.94 µM.

For `O=C1C(NS(=O)(=O)c2ccc(Br)cc2)=C(N2CCOCC2)C(=O)c2ccccc21`, the AC50 is 6.22 µM.

Take `O=C(NC1=C(N2CCOCC2)C(=O)c2ccccc2C1=O)c1ccccc1`: the AC50 was 5.21 µM.

As for `O=C1C(NS(=O)(=O)c2ccc(Br)s2)=C(N2CCCCC2)C(=O)c2ccccc21`, the AC50 is 16.6 µM.

For the molecule `COc1ccc(C2=C(N)C(=O)c3ccccc3C2=O)cc1`, the AC50 was 35.1 µM.

Regarding `CCN1CCN(C2=C(Nc3ccccc3)C(=O)c3ccccc3C2=O)CC1`, the AC50 is 2.34 µM.

For `COc1ccc(C2=C(NC(=O)c3cccc(Cl)c3)C(=O)c3ccccc3C2=O)cc1`, the AC50 is 15.1 µM.

On to `COc1ccc(C(=O)NC2=C(c3ccc(OC(F)(F)F)cc3)C(=O)c3ccccc3C2=O)cc1`, for which the AC50 was 34.1 µM.

On to `CN1CCN(C2=C(NS(=O)(=O)c3ccc(Br)s3)C(=O)c3ccccc3C2=O)CC1`, for which the half-maximal activity concentration (AC50) is 2.53 µM.

For `COc1ccc(S(=O)(=O)N(C(C)=O)c2ccc(OC(C)=O)c3ccccc23)cc1[N+](=O)[O-]`, the half-maximal activity concentration (AC50) is 6.36 µM.

Take `COc1ccc(C2=C(NC(=O)c3ccc(Cl)cc3)C(=O)c3ccccc3C2=O)cc1`: the AC50 was 12.2 µM.

Consider `CCN(CC)CCCNC1=C(N(C)C(C)=O)C(=O)c2ccccc2C1=O`, for which the AC50 is 0.823 µM.

`CN1CCN(C2=C(NS(=O)(=O)c3ccccc3)C(=O)c3ccccc3C2=O)CC1`: the AC50 was 0.984 µM.

For `CN1CCN(C2=C(NS(=O)(=O)c3cccs3)C(=O)c3ccccc3C2=O)CC1`, the concentration at half-maximal activity (AC50) is 1.94 µM.

Take `CCN1CCN(C2=C(NS(=O)(=O)c3ccc(Br)cc3)C(=O)c3ccccc3C2=O)CC1`: the AC50 was 4.27 µM.

For `C=CCNC1=C(Nc2ccccc2)C(=O)c2ccccc2C1=O`, the AC50 was 8.22 µM.

Turning to `O=C(NC1=C(N2CCSCC2)C(=O)c2ccccc2C1=O)c1ccc(Br)cc1`, the AC50 is 6.2 µM.

For the molecule `O=C1C(NS(=O)(=O)c2ccc(Br)cc2)=C(c2ccccc2)C(=O)c2ccccc21`, the AC50 was 18.5 µM.

Consider `CC(=O)NC1=C(c2ccc(Cl)cc2)C(=O)c2ccccc2C1=O`, for which the AC50 was 4.56 µM.

As to `CCN(CC)CCNC1=C(Nc2ccccc2)C(=O)c2ccccc2C1=O`, the AC50 was 1.66 µM.

Take `CN1CCN(C2=C(Nc3ccccc3)C(=O)c3ccccc3C2=O)CC1`: the AC50 was 4.21 µM.

As for `O=C1C(Nc2ccccc2)=C(N2CCSCC2)C(=O)c2ccccc21`, the AC50 is 11.9 µM.

Regarding `CC(=O)NC1=C(c2ccc(Oc3ccccc3)cc2)C(=O)c2ccccc2C1=O`, the AC50 is 17 µM.

In the case of `O=C1C(NS(=O)(=O)c2ccc(Br)s2)=C(N2CCOCC2)C(=O)c2ccccc21`, the AC50 was 10.5 µM.

With `C=CCNC1=C(N2CCOCC2)C(=O)c2ccccc2C1=O`, the concentration at half-maximal activity (AC50) is 2.17 µM.

For the molecule `CCN1CCN(C2=C(NS(=O)(=O)c3cccs3)C(=O)c3ccccc3C2=O)CC1`, the AC50 is 2.8 µM.

On to `O=C(NC1=C(c2ccc(OC(F)(F)F)cc2)C(=O)c2ccccc2C1=O)c1ccc(Br)cc1`, for which the AC50 is 16.3 µM.

Regarding `O=C1C(NS(=O)(=O)c2ccc(Br)cc2)=C(N2CCSCC2)C(=O)c2ccccc21`, the AC50 is 13.9 µM.

For the molecule `O=C(NC1=C(N2CCSCC2)C(=O)c2ccccc2C1=O)c1ccccc1`, the AC50 is 3.07 µM.

Consider `O=C1C=C(Nc2ccccc2)C(=O)c2ccccc21`, for which the AC50 was 4.03 µM.

For the molecule `C=CCNC1=C(NS(=O)(=O)c2cccs2)C(=O)c2ccccc2C1=O`, the AC50 is 16 µM.

As to `C=CCNC1=C(N2CCCCC2)C(=O)c2ccccc2C1=O`, the AC50 is 0.614 µM.

For `O=C1C(Nc2ccccc2)=C(NS(=O)(=O)c2ccccc2[N+](=O)[O-])C(=O)c2ccccc21`, the half-maximal activity concentration (AC50) is 17.9 µM.

Regarding `CCN1CCN(C2=C(NS(=O)(=O)c3ccc(Br)s3)C(=O)c3ccccc3C2=O)CC1`, the AC50 is 2.97 µM.

`CC(=O)N(C)C1=C(N2CCN(C)CC2)C(=O)c2ccccc2C1=O`: the AC50 is 0.432 µM.

As to `O=C(NC1=C(c2ccc(OC(F)(F)F)cc2)C(=O)c2ccccc2C1=O)c1ccccc1`, the AC50 was 16.6 µM.

`O=C(NC1=C(N2CCCCC2)C(=O)c2ccccc2C1=O)c1ccccc1`: the AC50 is > 32 µM (inactive).

`C=CCNC1=C(NS(=O)(=O)c2ccc(Br)cc2)C(=O)c2ccccc2C1=O`: the AC50 is 6.19 µM.

As for `O=C1C(NS(=O)(=O)c2ccc(Br)cc2)=C(N2CCCCC2)C(=O)c2ccccc21`, the AC50 was 10.5 µM.

Regarding `CCN1c2ccccc2NC2N=C(OC)C(c3ccccc3)C21` (configuration not stated), the AC50 is 2.44 µM.

Turning to `CCN1CCN(C2=C(NC(=O)c3ccc(Br)cc3)C(=O)c3ccccc3C2=O)CC1`, the half-maximal activity concentration (AC50) is 0.433 µM.

On to `Cc1ccc(C(=O)NC2=C(c3ccccc3)C(=O)c3ccccc3C2=O)o1`, for which the AC50 is 4.25 µM.

Regarding `NC1=C(c2ccccc2)C(=O)c2ccccc2C1=O`, the AC50 was 5.86 µM.

Turning to `O=C1C(NS(=O)(=O)c2ccccc2)=C(N2CCOCC2)C(=O)c2ccccc21`, the concentration at half-maximal activity (AC50) is 10.5 µM.

With `CN1CCN(C2=C(NS(=O)(=O)c3ccc(Br)cc3)C(=O)c3ccccc3C2=O)CC1`, the AC50 is 1.59 µM.

Consider `NC1=CC(=O)c2ccccc2C1=O`, for which the AC50 is 1.1 µM.

As for `O=C1C(NS(=O)(=O)c2ccc(Br)s2)=C(N2CCSCC2)C(=O)c2ccccc21`, the concentration at half-maximal activity (AC50) is 12.1 µM.

On to `CCN(CC)CCCNC1=C(Nc2ccccc2)C(=O)c2ccccc2C1=O`, for which the AC50 is 2.01 µM.

As to `O=C1C(NS(=O)(=O)c2ccccc2)=C(N2CCCCC2)C(=O)c2ccccc21`, the concentration at half-maximal activity (AC50) was 21.5 µM.

On to `CC(=O)NC1=C(c2ccc3c(c2)oc2ccccc23)C(=O)c2ccccc2C1=O`, for which the AC50 was 1.04 µM.

Consider `COC1=C(NS(=O)(=O)c2ccccc2)C(=O)c2ccccc2C1=O`, for which the AC50 was 4.56 µM.
